Test results reported in publication PMC4322771 (Biopolymers, 2008).
Ends that are not written are not given here.

What was measured:
[1] = test system: Gal4(1–148)+KBP 2.20-mediated transcription; assay: Competitive inhibition, firefly luciferase reporter assay in HeLa cells; assay type: cell-based; conditions: 0 → 20 μM, activity measured 40 h after compound addition
[2] = target: murine CBP KIX domain (CBP(586–672)) (Mus musculus, UniProt P45481); assay: Fluorescence polarization binding to CBP KIX domain
murine CBP KIX domain (CBP(586–672)), sequence (P45481 586-672): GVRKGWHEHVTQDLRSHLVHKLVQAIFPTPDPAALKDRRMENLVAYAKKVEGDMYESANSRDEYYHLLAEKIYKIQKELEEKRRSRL
Summary of the method: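 Test compounds carried a fluorescein label at the amino terminus and were held at a constant concentration. Each was incubated at 25°C with increasing concentrations of exogenously expressed murine CBP KIX domain (residues 586–672). Fluorescence polarization was read at each protein concentration. Dissociation constants were obtained by Levenberg-Marquardt least-squares fitting of the binding data.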

Substance | Inhibitory activity on KBP 2.20-mediated transcription (in words) [1] | Fold lower dissociation constant for the KIX domain relative to KBP 1.66 [2]
SRAVRELLFGS | no impact | 
SWAVYELLFGS-NH2 (C-terminus assumed) [KBP 2.20] | little or no inhibitory activity | ~ 3 fold
